# Data reported in ChEMBL document CHEMBL4837254, “Discovery of Investigational Drug CT1812, an Antagonist of the Sigma-2 Receptor Complex for Alzheimer's Disease” (ACS Med Chem Lett, 2021).
# Calls of active or inactive are those of the source. No cut-off for these calls is given here.
# Key:
# [1] = Half life in mouse liver microsomes; assay type: ADME, Microsome
# [2] = Ratio of drug level in brain to plasma measured after 24 hrs; assay type: ADME, cell-free; conditions: brain and plasma, read-out: BPR
# [3] = target: Voltage-gated inwardly rectifying potassium channel KCNH2 (Homo sapiens, UniProt Q12809)
# N2a = assay: Anti-synaptotoxic activity against mouse Neuro-2a cells assessed as inhibition of amyloid beta (1 to 42)-induced cytotoxicity by MTT-based Trafficking assay; assay type: functional
# [4] = target: Sigma intracellular receptor 2 (Homo sapiens, UniProt Q5BJF2); assay: Binding affinity to Sigma 2-receptor (unknown origin)
# [5] = Ratio of AUC in Brain to AUC in plasma; assay type: ADME, cell-free; conditions: brain and plasma; read-out: Ratio AUC
# [6] = Cognitive enhancing effect in non-transgenic mouse assessed as swimming length measured after 3 days by Morris Water maze method (reference value: 2173 +/-213 cm); assay type: ADME; conditions: buffer, 72 h, time 3 day
# [7] = Cognitive enhancing effect in transgenic hAPP Swe/Ldn mouse assessed as swimming length measured after 1 day by Morris Water maze method (reference value: 3518 +/-138 cm); assay type: ADME; conditions: buffer, 24 h
# [8] = Unbound brain-to-plasma concentration ratio measured after 24 hrs; assay type: ADME, cell-free; conditions: brain and plasma, read-out: K(p,uu,brain)
# [9] = Cognitive enhancing effect in transgenic hAPP Swe/Ldn mouse assessed as swimming length measured after 2 day by Morris Water maze method (reference value: 3252 +/-329 cm); assay type: ADME; conditions: buffer, 48 h
# [10] = Cognitive enhancing effect in non-transgenic mouse assessed as restoration of freezing time measured by Contextual fear conditioning test (reference value: 52 +/-5%); assay type: ADME
# [11] = Reversal of amyloid beta oligomer-induced vesicular membrane trafficking in Sprague-Dawley rat neurons pretreated with amyloid beta oligomer for 1 hr followed by compound treatment by ELISA; assay type: functional, tissue-based; conditions: neuron
# [12] = Cognitive enhancing effect in transgenic hAPP Swe/Ldn mouse assessed as swimming length measured after 3 days by Morris Water maze method (reference value: 2854 +/-267 cm); assay type: ADME; conditions: buffer, 72 h, time 3 day
# [13] = Free drug level in plasma; assay type: ADME, cell-free
# [14] = Cognitive enhancing effect in non-transgenic mouse assessed as swimming length measured after 2 day by Morris Water maze method (reference value: 2666 +/-294 cm); assay type: ADME; conditions: buffer, 48 h
# [15] = Prevention of vesicular membrane trafficking in Sprague-Dawley rat neurons assessed as inhibition of amyloid beta oligomer binding to […] receptor pretreated with compounds followed by amyloid beta oligomer challenge and measured after 1 hr by ELISA; assay type: functional, tissue-based; conditions: neuron
# [16] = Cognitive enhancing effect in non-transgenic mouse assessed as swimming length measured after 4 days by Morris Water maze method (reference value: 1797 +/-219 cm); assay type: ADME; conditions: buffer, 96 h, time 4 day
# [17] = Reversal of amyloid beta oligomer-induced vesicular membrane trafficking in Sprague-Dawley rat neurons at 1 uM pretreated with amyloid beta oligomer for 1 hr followed by compound treatment by ELISA relative to control; assay type: functional; conditions: Neuron
# [18] = Cognitive enhancing effect in transgenic hAPP Swe/Ldn mouse assessed as swimming length measured after 4 days by Morris Water maze method (reference value: 2426 +/-287 cm); assay type: ADME; conditions: buffer, 96 h, time 4 day
# [19] = Improvement in learning and spatial memory in transgenic hAPP Swe/Ldn mouse assessed as spontaneous alteration measured by Y-maze method (reference value: 56.1 +/-2.8%); assay type: ADME
# [20] = Cognitive enhancing effect in transgenic hAPP Swe/Ldn mouse assessed as restoration of freezing time measured by Contextual fear conditioning test (reference value: 32 +/-6%); assay type: ADME
# Mus musculus = assay: Induction of amyloid beta oligomer release in interstitial brain fluid in iv dosed transgenic hAPP Swe/Ldn mouse; assay type: functional, organism-based
# Summary of the method: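 Compound given intravenously to live transgenic mice. Microelectrodes coated with antibodies to total Aβ or to Aβ oligomers were inserted into the brain, and soluble Aβ in interstitial fluid was measured minute by minute.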
# [21] = Improvement in learning and spatial memory in non-transgenic mouse assessed as spontaneous alteration measured by Y-maze method (reference value: 62.6 +/-3.7%); assay type: ADME
# [22] = Efflux ratio of apparent permeability from basolateral to apical membrane over apical to basolateral membrane in human Caco2 cells; assay type: ADME, cell-based; conditions: Caco-2
# [23] = Prevention of vesicular membrane trafficking in Sprague-Dawley rat neurons assessed as inhibition of amyloid beta oligomer binding to […] receptor at 10 uM pretreated with compounds followed by amyloid beta oligomer challenge and measured after 1 hr by ELISA relative to control; assay type: functional; conditions: Neuron
# [24] = Cognitive enhancing effect in non-transgenic mouse assessed as swimming length measured after 1 day by Morris Water maze method (reference value: 3791 +/-150 cm); assay type: ADME; conditions: buffer, 24 h
# [25] = Free drug level in brain; assay type: ADME, tissue-based
# Sequence of Voltage-gated inwardly rectifying potassium channel KCNH2 (Q12809 whole entry): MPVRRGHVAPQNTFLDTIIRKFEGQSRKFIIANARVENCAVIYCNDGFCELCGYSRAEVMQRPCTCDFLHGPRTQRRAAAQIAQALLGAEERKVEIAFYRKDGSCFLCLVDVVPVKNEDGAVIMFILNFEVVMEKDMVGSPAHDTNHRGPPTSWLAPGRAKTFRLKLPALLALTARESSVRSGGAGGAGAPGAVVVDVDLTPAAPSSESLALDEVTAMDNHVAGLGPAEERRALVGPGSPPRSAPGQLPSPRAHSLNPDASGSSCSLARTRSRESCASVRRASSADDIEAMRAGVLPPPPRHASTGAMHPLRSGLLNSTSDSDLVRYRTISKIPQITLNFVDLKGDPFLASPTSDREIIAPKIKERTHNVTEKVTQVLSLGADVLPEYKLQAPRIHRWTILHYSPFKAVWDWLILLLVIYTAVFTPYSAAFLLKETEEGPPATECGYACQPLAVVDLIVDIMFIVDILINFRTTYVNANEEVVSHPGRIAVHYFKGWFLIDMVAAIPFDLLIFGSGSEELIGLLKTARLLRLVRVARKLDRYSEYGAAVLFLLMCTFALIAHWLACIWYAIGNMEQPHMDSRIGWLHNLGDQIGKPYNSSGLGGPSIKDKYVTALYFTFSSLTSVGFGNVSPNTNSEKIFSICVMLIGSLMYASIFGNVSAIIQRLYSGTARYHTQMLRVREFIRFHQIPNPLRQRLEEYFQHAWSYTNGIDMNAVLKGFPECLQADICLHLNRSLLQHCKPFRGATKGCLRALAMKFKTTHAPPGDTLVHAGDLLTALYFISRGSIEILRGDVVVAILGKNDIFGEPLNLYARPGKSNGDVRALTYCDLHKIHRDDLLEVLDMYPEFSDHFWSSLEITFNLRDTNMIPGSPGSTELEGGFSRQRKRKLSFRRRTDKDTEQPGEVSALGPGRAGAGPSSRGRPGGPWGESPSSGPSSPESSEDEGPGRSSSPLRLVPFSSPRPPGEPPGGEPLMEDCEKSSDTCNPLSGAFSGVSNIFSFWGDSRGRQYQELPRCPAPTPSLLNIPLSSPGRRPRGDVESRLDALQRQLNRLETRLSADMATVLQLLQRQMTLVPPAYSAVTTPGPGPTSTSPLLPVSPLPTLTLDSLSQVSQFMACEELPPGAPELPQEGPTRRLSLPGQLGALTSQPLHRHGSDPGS
# Sequence of Sigma intracellular receptor 2 (Q5BJF2 whole entry): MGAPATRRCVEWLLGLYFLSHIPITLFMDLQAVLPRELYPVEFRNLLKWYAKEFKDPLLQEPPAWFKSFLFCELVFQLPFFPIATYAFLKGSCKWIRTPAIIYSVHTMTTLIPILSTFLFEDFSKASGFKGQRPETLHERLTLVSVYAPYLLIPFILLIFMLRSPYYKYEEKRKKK
structure (smiles),measurement,setting,value
C[C@H](CCc1ccc(Cl)c(Cl)c1)NCc1ccc(C(F)(F)F)cc1,half-life,[1],33 min
same,Kp at 24 h,[2],8.2
same,EC50,[3],4.4 µM
same,Activity,N2a,2 µM
COc1cc2c(cc1OC)CN([C@H](C)CCc1ccc(Cl)c(Cl)c1)C2,Ki,[4],0.00044 µM
same,half-life,[1],61 min
same,EC50,[3],0.29 µM
same,Activity,N2a,0.7 µM
C[C@@H](CCc1ccc(Cl)c(Cl)c1)NCc1ccc(C(F)(F)F)cc1,Ki,[4],0.12 µM
same,half-life,[1],53 min
same,EC50,[3],1.1 µM
same,Activity,N2a,11.7 µM
CC(C)Oc1cc(CCC(C)(C)N2Cc3cccc(F)c3C2)ccc1O,Ki,[4],0.011 µM
same,half-life,[1],4 min
same,Kp at 24 h,[2],5.4
same,EC50,[3],9.6 µM
same,Kp,[5],5.64
same,Activity,N2a,0.25 µM
C[C@H](CCc1ccc(Cl)cc1)NCc1ccc(C(F)(F)F)cc1,half-life,[1],27 min
same,Kp at 24 h,[2],2
same,EC50,[3],0.78 µM
same,Activity,N2a,5.7 µM
COc1cc(CCC(C)NCc2ccc(C(F)(F)F)cc2)ccc1O (configuration not stated),Activity,N2a,2.2 µM
CC(C)(C)Oc1cc(CCC(C)(C)N2Cc3ccc(S(C)(=O)=O)cc3C2)ccc1O,Ki,[4],0.0085 µM
same,Activity,[6],2262 cm
same,Activity,[7],3230 cm
same,Kp uu at 24 h,[8],6.75
same,half-life,[1],45 min
same,Kp at 24 h,[2],5.7
same,EC50,[3],26 µM
same,Activity,[9],2332 cm
same,Activity,[10],51%
same,Kp,[5],2.51
same,Activity,N2a,0.31 µM
same,EC50,[11],0.358 µM
same,Activity,[12],1987 cm
same,fraction unbound,[13],0.05
same,Activity,[14],2739 cm
same,EC50,[15],6.8 µM
same,Activity,[16],2008 cm
same,inhibition at 1 µM,[17],88%
same,Activity,[18],1611 cm
same,Activity,[19],58.5%
same,Activity,[20],45%
same,Activity,Mus musculus,Active
same,Activity,[21],65.3%
same,efflux ratio,[22],0.95
same,inhibition at 10 µM,[23],71%
same,Activity,[24],3317 cm
same,fraction unbound,[25],0.13
COc1cc(CC[C@@H](C)N2Cc3cccc(F)c3C2)ccc1O,half-life,[1],16 min
same,Activity,N2a,0.25 µM
